Three compounds from ChEMBL document CHEMBL1126099, “Synthesis and biological characterization of alpha-(4-fluorophenyl)-4-(5-fluoro-2-pyrimidinyl)-1-piperazinebutanol and analogues as potential atypical antipsychotic agents” (J Med Chem, 1992) can be followed below.

Structures are written as SMILES. Some results are limits rather than exact numbers.

Test [1] has as its target T1, Adrenergic receptor alpha-1 (Rattus norvegicus, UniProt P15823+P23944+P43140).
T1 sequence (P15823 whole entry): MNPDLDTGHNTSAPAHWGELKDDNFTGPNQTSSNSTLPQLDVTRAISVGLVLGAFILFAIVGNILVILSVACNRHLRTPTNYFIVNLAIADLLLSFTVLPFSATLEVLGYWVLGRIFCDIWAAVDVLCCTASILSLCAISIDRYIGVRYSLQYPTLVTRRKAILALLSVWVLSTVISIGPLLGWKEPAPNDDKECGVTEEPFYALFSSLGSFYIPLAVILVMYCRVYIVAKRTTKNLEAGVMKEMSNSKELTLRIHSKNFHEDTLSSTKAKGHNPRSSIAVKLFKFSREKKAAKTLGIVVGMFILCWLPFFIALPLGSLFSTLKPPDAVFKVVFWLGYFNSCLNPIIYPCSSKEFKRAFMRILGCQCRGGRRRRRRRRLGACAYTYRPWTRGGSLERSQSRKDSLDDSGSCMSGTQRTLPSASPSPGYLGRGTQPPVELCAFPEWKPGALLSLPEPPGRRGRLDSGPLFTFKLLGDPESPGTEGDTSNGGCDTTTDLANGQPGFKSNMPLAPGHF
T1 sequence (P23944 whole entry): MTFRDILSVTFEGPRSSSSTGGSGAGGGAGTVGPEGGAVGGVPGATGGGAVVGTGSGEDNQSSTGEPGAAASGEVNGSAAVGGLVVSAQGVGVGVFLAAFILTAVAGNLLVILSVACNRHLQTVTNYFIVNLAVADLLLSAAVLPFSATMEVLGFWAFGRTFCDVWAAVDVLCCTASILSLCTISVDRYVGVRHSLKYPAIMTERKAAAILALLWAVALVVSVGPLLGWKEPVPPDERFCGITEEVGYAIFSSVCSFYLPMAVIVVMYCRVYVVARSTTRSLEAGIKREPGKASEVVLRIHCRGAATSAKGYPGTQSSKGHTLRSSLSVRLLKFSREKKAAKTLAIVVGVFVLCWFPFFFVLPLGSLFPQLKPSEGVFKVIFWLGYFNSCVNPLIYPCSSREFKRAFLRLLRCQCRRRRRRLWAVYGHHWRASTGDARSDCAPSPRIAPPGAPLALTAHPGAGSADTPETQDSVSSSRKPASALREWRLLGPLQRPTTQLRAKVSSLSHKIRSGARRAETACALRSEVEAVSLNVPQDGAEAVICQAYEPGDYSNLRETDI
T1 sequence (P43140 whole entry): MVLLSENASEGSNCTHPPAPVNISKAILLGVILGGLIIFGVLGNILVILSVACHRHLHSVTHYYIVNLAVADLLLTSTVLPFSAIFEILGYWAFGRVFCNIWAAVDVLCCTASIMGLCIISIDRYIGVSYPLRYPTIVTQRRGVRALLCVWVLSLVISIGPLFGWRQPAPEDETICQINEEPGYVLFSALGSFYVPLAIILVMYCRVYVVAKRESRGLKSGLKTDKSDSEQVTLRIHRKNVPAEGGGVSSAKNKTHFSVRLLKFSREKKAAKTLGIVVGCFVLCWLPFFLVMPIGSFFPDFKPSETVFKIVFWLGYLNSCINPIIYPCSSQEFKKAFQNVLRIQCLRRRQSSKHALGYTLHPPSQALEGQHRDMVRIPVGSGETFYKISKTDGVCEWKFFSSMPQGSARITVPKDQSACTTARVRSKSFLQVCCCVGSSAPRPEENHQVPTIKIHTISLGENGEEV
Kind of test: In vitro inhibitory concentration against radioligand [3H]WB-4101 binding to rat cortical alpha-1 adrenergic receptor. In kind it is protein assay.

For test [2], the species on record is Rattus norvegicus. Kind of test: Effective peroral dose for inhibition of conditioned avoidance response in rats. As to conditions: po. In kind it is functional.
The target in test [3] is Sigma non-opioid intracellular receptor 1 (Rattus norvegicus, UniProt Q9R0C9). Kind of test: Compound was tested in vitro for its ability to displace radioligand (+)-[3H]-3-PPP from rat cortical sigma receptor.
The species named for test [4] is Rattus norvegicus. Kind of test: Inhibition of apomorphine-induced stereotypy in rats via peroral route. In kind it is functional. The settings on record: Rattus norvegicus, po; read-out: ED50.
Test [5] addresses T1, Adrenergic receptor alpha-1. Put plainly: Inhibitory concentration against radioligand [3H]-WB- 4101 binding to rat cortical Alpha-1 adrenergic receptor. In kind it is protein assay. Put shortly:
(§1)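 Competition binding against tritiated radioligand. Test drug was run at five concentrations in a single experiment, and IC50 (nM) was derived from displacement.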

Test [6] deals with D(2) dopamine receptor (Rattus norvegicus, UniProt P61169). Put plainly: Inhibitory concentration against radioligand [3H]spiperone binding to rat striatal Dopamine receptor D2. Put shortly: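 [3H]Spiperone displacement at the D2 receptor. Each value comes from a single experiment in which displacement of the tritiated ligand was measured at five concentrations of test drug, and an IC50 in nM was derived from that.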

Test [7] has as its system Rattus norvegicus. Kind of test: Effective in vivo peroral dose against induction of catalepsy in rats. In kind it is functional.
In test [8] the target is T1, Adrenergic receptor alpha-1. Kind of test: Inhibition of [3H]WB-4101 binding to rat cortical Alpha-1 adrenergic receptor in vitro. In kind it is protein assay. The procedure, abridged: as §1
For test [9], the species on record is Mus musculus. Kind of test: Effective dose for inhibition of norepinephrine induced lethality in mouse. In kind it is functional.
Test [10] is filed under the species Mus musculus. Put plainly: Effective dose for inhibition of physostigmine induced lethality in mouse. It is filed as functional.
For test [11], the system named is Rattus norvegicus. Put plainly: Bmax (D2 receptor number) was determined after peroral administration of 15 mg/Kg in rats qd for 29 days. In kind it is functional. The procedure, abridged:
(§2)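 Rats dosed orally once daily for 29 days with vehicle or test drug. Striatal D2 receptor number (Bmax, fmol/mg protein) and affinity (KD, pM) were then measured. Values are mean ± SEM for the number of preparations, with significance versus vehicle by Student's t-test (p < 0.05).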

For test [12], the system named is Rattus norvegicus. Kind of test: Bmax (D2 receptor number) was determined after peroral administration of 30 mg/Kg in rats qd for 29 days. In kind it is functional. The procedure, abridged:
as §2

The species named for test [13] is Rattus norvegicus. Put plainly: Effective dose for ethanol potentiation in rats. In kind it is functional.
The species named for test [14] is Rattus norvegicus. Put plainly: Effective dose for inhibition of spontaneous motor activity in rats. In kind it is functional.
The species named for test [15] is Rattus norvegicus. Kind of test: Effective dose for motor incoordination in rats was determined by rotarod method. It is filed as functional. (In the rotarod test animals must keep their balance on a rotating rod.)
Test [16] deals with Rattus norvegicus. Kind of test: Effect of chronic administration at a peroral dose of 30 mg/Kg qd for 29 days on D2 receptor binding in rat striata. In kind it is functional, organism-based. Put shortly: as §2
Test [17] deals with Rattus norvegicus. Put plainly: Effect of chronic administration at a peroral dose of 15 mg/Kg qd for 29 days on D2 receptor binding in rat striata. In kind it is functional, organism-based. Put shortly: as §2

D(2) dopamine receptor, sequence (P61169 whole entry): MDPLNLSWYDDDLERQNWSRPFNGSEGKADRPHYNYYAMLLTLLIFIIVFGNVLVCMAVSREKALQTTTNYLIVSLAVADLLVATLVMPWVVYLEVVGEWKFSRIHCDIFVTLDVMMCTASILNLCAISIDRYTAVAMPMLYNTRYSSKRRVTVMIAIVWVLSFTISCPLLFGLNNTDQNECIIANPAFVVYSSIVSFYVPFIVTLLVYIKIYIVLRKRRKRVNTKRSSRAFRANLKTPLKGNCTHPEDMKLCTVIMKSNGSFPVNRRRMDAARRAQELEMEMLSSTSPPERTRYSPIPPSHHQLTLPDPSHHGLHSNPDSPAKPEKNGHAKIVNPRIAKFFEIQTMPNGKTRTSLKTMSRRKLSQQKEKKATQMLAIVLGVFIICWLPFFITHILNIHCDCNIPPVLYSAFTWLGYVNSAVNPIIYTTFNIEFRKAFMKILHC
Sigma non-opioid intracellular receptor 1, sequence (Q9R0C9 whole entry): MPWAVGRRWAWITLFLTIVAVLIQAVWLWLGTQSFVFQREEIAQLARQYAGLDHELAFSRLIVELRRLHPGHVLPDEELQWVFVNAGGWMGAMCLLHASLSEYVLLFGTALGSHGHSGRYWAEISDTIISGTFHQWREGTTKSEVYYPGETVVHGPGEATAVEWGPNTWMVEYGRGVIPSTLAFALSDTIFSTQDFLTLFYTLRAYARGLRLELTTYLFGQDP

As to `O=C(CCN1CCN(c2ncc(F)cn2)CC1)c1ccc(F)cc1`, the IC50 in [1] amounted to 523 nM; in test [3], 69 nM. In addition, the ED50 in test [2] and in [4] was above 100 mg/kg each time.
Take `O[C@H](CCCN1CCN(c2ncc(F)cn2)CC1)c1ccc(F)cc1`: the figures for the 50% inhibitory concentration (IC50) in test [5] and in test [6] were 610 nM and above 1000 nM, respectively. In addition, the 50% effective dose (ED50) was 11.4 mg/kg in test [7] (Rattus norvegicus, po, read-out: ED50) and 44 mg/kg in test [4].
Consider `OC(CCCN1CCN(c2ncc(F)cn2)CC1)c1ccc(F)cc1` (stereo in doubt; 16) [BMY-14802], for which the IC50 came out at 520 nM in test [8] and 460 nM in test [5]. In addition, the ED50 in test [9] is above 100 mg/kg; in [10], above 100 mg/kg; in test [7] it was above 100 mg/kg; in test [13], 20.1 mg/kg; in test [14], 87.3 mg/kg; in test [15], 43.5 mg/kg. The ED50 in test [4] was 33 mg/kg. Besides, the Bmax in test [11] stood at 233 fmol/mg protein; in test [12] it was 212 fmol/mg protein. For the same compound, the Kd in test [16] was found to be 0.101 nM; in test [17], 0.121 nM.

As a reminder, the IC50 is the point on the concentration scale where inhibition reaches its midpoint. In general, ED50 refers to the dose that gives a 50% effect, or the effect in half of the subjects. What is called Kd is the equilibrium constant for the complex coming apart.
